Data from article PMC8934255 (Cell chemical biology, 2021).

Columns and labels:
[1] = tested on: Pax proteins; experiment: Phosphorylation of Pax proteins in cell systems; format: cell-based; conditions: Fig. S2
[2] = tested on: Cdh6; experiment: Immunoblot of Cdh6 and Pax2 protein in Pax2-positive RCC; format: cell-based, human; conditions: 24 hours
Summary of the method: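 Pax2-positive human RCC cells grown in RPMI 1640 with 10% FBS were seeded at 5.0 × 10^4 cells/well, attached overnight, then exposed 24 h to increasing test compound concentrations or DMSO. Whole-cell lysates in 2X SDS buffer were run on SDS-PAGE, transferred to PVDF and probed for Cdh6, Pax2 and β-actin with ECL and film detection. Cdh6 densitometry was normalized to β-actin per lane.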

[3] = tested on: Pax2-negative SKOV-3 cells; experiment: Luciferase ATP; format: cell-based, human; conditions: only at 15 μM, tenfold the IC50, 18 hours
[4] = tested on: UTA1/3; experiment: RT-PCR of UTA1/UTA3 mRNA in IMCD cells in high salt; format: cell-based, mouse; conditions: 5 μM, high salt 24 hours
[5] = In vivo pharmacokinetics, plasma clearance in mice; parameters: species or system mouse
Summary of the method: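 Mice got one dose of test compound formulated at 3mg/mL in PBS with 20% DMSO and 50% PEG-400, given intravenously (5 mg/kg) or orally (15 mg/kg). Blood was drawn at 0.5, 2, 4 and 7 h and plasma isolated by centrifugation. Compound was measured by LC-MS/MS and plasma concentration plotted semi-logarithmically against time.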

[6] = Microsomal stability assay with NADPH-fortified mouse liver microsomes; format: in vitro ADME; conditions: for Half-life estimation in mouse liver microsomes: 1 μM compound, NADPH fortified, 5-60 min
Summary of the method: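 1μM test compound was incubated with 200μg pooled mouse liver microsomes in phosphate buffer (3.3mM MgCl2) with 4mg NADPH. Samples taken at 5, 10, 15, 30, 45 and 60 minutes were quenched with cold acetonitrile. After protein precipitation, supernatants were analyzed by LC/MS/MS and percent remaining plotted over time. Verapamil served as the high-clearance control.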

[7] = tested on: Pax2 binding site at the AVPR2 promoter; experiment: ChIP at the AVPR2 promoter in IMCD cells in high salt; format: cell-based, mouse; conditions: 5 μM, high salt 24 hours
Summary of the method: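 Mouse mIMCD3 cells in triplicate were pretreated 4 h with DMSO or 5 μM test compound (per figure legend). They were then kept 24 h in control medium or NaCl-supplemented medium (500 mOsm/kg), with or without compound. Chromatin immunoprecipitation was followed by real-time PCR with primers for the Pax2 binding site at the AVPR2 promoter. Antibodies included PTIP, H3K4me3 and RNA Pol II CTD.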

[8] = target: Pax5 (Homo sapiens, UniProt Q02548); experiment: PRS4-Luc luciferase reporter assay, Pax5 activation; format: cell-based; conditions: compared with Pax2
Sequence of Pax5 (Q02548 whole entry, species assumed): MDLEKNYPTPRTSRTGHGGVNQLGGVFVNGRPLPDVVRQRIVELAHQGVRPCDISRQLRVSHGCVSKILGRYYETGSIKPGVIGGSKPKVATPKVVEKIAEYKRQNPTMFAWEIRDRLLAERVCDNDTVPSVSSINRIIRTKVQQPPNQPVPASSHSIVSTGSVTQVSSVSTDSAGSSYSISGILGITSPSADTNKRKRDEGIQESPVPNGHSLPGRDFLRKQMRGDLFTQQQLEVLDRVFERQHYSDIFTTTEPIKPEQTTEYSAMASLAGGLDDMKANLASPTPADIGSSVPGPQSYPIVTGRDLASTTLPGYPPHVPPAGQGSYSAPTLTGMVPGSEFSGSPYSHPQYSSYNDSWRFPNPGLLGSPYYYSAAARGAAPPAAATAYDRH

[9] = tested on: Pax8 binding site at the Slc14a2 promoter; experiment: ChIP at the Slc14a2 promoter and Pax8 western blot in IMCD cells in high salt; format: cell-based, mouse; conditions: 5 μM, high salt 24 hours
[10] = tested on: Avpr2; experiment: RT-PCR of Avpr2 expression in IMCD cells in high salt; format: cell-based, mouse; conditions: 5 μM, 500 mOsm/kg, 24 hours
[11] = target: Pax8 (Homo sapiens, UniProt Q06710); experiment: PRS4-Luc luciferase reporter assay, Pax8 activation; format: cell-based; conditions: compared with Pax2
Sequence of Pax8 (Q06710 whole entry, species assumed): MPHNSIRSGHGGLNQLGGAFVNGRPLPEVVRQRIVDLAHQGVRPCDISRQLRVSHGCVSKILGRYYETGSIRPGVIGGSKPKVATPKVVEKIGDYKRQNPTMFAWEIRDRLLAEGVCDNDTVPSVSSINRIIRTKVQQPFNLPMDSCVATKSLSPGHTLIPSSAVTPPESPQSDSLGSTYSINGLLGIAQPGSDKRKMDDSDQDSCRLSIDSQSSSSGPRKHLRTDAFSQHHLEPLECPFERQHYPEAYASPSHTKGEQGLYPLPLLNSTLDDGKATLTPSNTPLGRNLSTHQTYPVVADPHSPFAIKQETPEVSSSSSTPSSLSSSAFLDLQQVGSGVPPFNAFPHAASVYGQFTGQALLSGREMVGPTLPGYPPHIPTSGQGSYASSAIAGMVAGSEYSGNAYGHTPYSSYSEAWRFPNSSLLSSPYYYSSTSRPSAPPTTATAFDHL

[12] = tested on: Pax2 expressing RCC; experiment: Phospho-histone H3 immunoblot; format: cell-based, human; conditions: 24 hours, vs vehicle
Summary of the method: (§1)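 Human RCC or SKOV-3 cells (RPMI 1640, 10% FBS) or HEK293 cells (DMEM, 10% FBS) were seeded at 5.0 × 10^4 cells/well and attached overnight. Cells had 24 h of increasing test compound concentrations or DMSO. Lysates were boiled 5 min at 95°C in 2X SDS buffer, separated on 8% or 15% gels, transferred to PVDF at 4°C and probed for phospho-H3 (Ser10), total H3 and β-actin. Significance was by ANOVA with Dunnett's test versus vehicle.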

[13] = target: Pax2 (Mus musculus, UniProt P32114); format: cell-based; conditions: for Fold reduction (FR) of luminescence relative to vehicle treated Pax2 transfected PRS4-Luc cells: at 1.56 μM
Sequence of Pax2 (Mus musculus, UniProt P32114) (P32114 1-391 isoform P32114-2): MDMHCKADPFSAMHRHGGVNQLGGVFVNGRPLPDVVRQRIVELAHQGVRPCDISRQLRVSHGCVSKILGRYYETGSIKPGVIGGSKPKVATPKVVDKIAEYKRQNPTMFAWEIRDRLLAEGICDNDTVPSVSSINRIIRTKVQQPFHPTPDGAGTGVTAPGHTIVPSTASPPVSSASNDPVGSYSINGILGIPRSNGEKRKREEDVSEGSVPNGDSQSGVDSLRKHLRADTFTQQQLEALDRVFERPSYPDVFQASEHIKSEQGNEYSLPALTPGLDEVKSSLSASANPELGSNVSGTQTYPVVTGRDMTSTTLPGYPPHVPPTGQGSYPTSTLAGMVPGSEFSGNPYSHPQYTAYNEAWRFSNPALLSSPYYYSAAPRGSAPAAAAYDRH

[14] = tested on: Pax2-positive RCC cells; experiment: Luciferase ATP; format: cell-based, human; conditions: each concentration tested, 18 hours
[15] = tested on: Pax2, Pax8, PTIP; experiment: Western blot of Pax2, Pax8 and PTIP protein levels in IMCD cells; format: cell-based, mouse; conditions: 5 μM, mIMCD cells
Summary of the method: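 Mouse IMCD cells were cultured 24 h in normal or high-salt medium with DMSO or 5 μM test compound. Lysates were western blotted for Pax2, Pax8 and PTIP.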

[16] = tested on: ovarian carcinoma (SKOV-3) cells; experiment: Phospho-histone H3 immunoblot in Pax2-negative SKOV-3 cells; format: cell-based, human; conditions: each concentration tested, 24 hours, vs vehicle (DMSO)
Summary of the method: as §1

[17] = tested on: HEK293 cells; experiment: Phospho-histone H3 immunoblot in HEK293 cells lacking Pax2; format: cell-based, human; conditions: increasing concentrations, 24 hours
Summary of the method: as §1

[18] = tested on: BRE-Luc cells; experiment: BRE-Luc counter screen; format: cell-based, human; conditions: for Selectivity in PRS4-Luc cells over BRE-Luc cells: 8-point titration, fresh powder, duplicate
Summary of the method: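 Clonal HEK293 cells with an integrated BRE-Luc reporter, kept in DMEM with 10% FBS at 37°C and 5% CO2, were prepared like the PRS4-Luc cells. 6 × 10^3 cells/well (384-well) went onto plates pre-dosed with test compound or DMSO, in 8-point titrations in duplicate from fresh powder. Plates were incubated overnight, then Steady-Glo was added and luminescence read.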

[19] = tested on: Pax2; conditions: at 10 μM; ref Grimley et al., 2017; cited from earlier work

Row | Compound | Increased UTA1/3 mRNA expression in high salt [4] | Half-life estimation in mouse liver microsomes [6] [min] | Histone H3K4me3 and RNA PolII recruitment at the AVPR2 promoter (ChIP) [7] | Increased Pax2 binding to the Avpr2 promoter in high salt (ChIP) [7] | Recruitment of PTIP at the AVPR2 promoter (ChIP) [7] | Increased H3K4me3 and PolII binding at the Slc14a2 promoter (ChIP) [9] | Pax8 protein levels or binding to the Slc14a2 promoter [9] | Recruitment of PTIP and the H3K4 methyltransferase complex at the Slc14a2 promoter (ChIP) [9] | Increased Avpr2 expression in response to high salt [10] | Fold reduction (FR) of luminescence relative to vehicle treated Pax2 transfected PRS4-Luc cells [13] | Pax2, Pax8, or PTIP protein levels [15] | Selectivity in PRS4-Luc cells over BRE-Luc cells [18] | further results
1 | Cc1ccc(C)c(N2CCN(c3c(C)c(C)nc4ncnn34)CC2)c1 [BG-1] | significantly inhibited | 7.89 | prevented | no effect | inhibited | prevent | no effect | inhibit | significantly inhibited | 0.58 | did not affect | selective activity | Effect on the phosphorylation of Pax proteins [1]: could not determine any discernible effects; Cdh6 protein levels ([2]; 1.5 μM): significant reduction; Pax2 protein levels ([2]; 1.5 μM): no effect; Pax2 protein levels ([2]; 15 μM): also reduced; Metabolically active cells (ATP luminescence) [3]: significant drop; Stability in vivo, rank among the three compounds ([5]; IV 5 mg/kg or PO 15 mg/kg, plasma 0.5-7 h): most stable compound in vivo; Rate of plasma clearance compared to the other two compounds ([5]; intravenous 5 mg/kg single dose): lowest rate of clearance; Inhibition of Pax5 activation of the PRS4-Luc reporter [8]: similarly inhibited; Inhibition of Pax8 activation of the PRS4-Luc reporter [11]: similarly inhibited; pHH3 levels ([12]; 1.5 μM): significant reduction; pHH3 levels ([12]; 15 μM): significant reduction; Change of IC50 of BG1 in combination with EG1 ([13]; fixed 10 μM EG1, Prs4-Luc reporter cells, Fig. S3): reduce the IC50; Percentage of viable cells (ATP luminescence) [14]: significantly and dose-dependently lowered; pHH3 levels [16]: no significant change; pHH3 levels [17]: did not significantly change
2 | Cc1nc2ncnn2c(N2CCN(c3ccc(Cl)cc3)CC2)c1C [BG-2] | significantly inhibited | 46.24 | prevented | no effect | inhibited | prevent | no effect | inhibit | significantly inhibited | 0.78 | did not affect | selective activity | Stability in vitro, rank among the three compounds ([6]; mouse liver microsomes): most stable in vitro
3 | CCc1c(C)nc2ncnn2c1Nc1ccc(Cl)cc1 [BG-3] |  | 25.39 |  |  |  |  |  |  |  | 0.82 |  | selective activity | Signs of cytotoxicity in counter screen ([18]; PRS4-Luc and BRE-Luc cells, up to 50 μM): did not indicate signs of cytotoxicity
4 | COc1ccccc1C(=O)Nc1ccc(C(=O)Nc2ccccc2C(=O)O)cc1 [EG1] |  |  |  |  |  |  |  |  |  |  |  |  | Maximal inhibition of Pax2 [19]: approximately 50%
